Key:
Streptococcus pneumoniae [1] = assay: Antibacterial activity against Streptococcus pneumoniae M86B overexpressing patA, patB and inactivated patB with single mutation by standardized agar doubling dilution method in presence of 20 ug/ml reserpine efflux pump inhibitor; assay type: functional
Method in brief: (§1)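 MICs were determined by BSAC agar doubling dilution in the presence of reserpine at 20 μg/ml. Strains were grown in BHI broth for 24 h at 37°C in 5% CO2, with R6 as control. Synergy was defined as an MIC drop of ≥2 dilutions with the inhibitor.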

Streptococcus pneumoniae [2] = assay: Antibacterial activity against dye-resistant Streptococcus pneumoniae M46 DR overexpressing patA, patB by standardized agar doubling dilution method in presence of 20 ug/ml reserpine efflux pump inhibitor; assay type: functional; method in brief: as §1

Question: CC[n+]1c(-c2ccccc2)c2cc(N)ccc2c2ccc(N)cc21.[Br-] [HOMIDIUM BROMIDE] was tested. Which MIC (Streptococcus pneumoniae [1]) did it give?
Answer: Its MIC is 0.5 µg/mL.

Question: And the MIC (Streptococcus pneumoniae [2])?
Answer: Its MIC is 0.5 µg/mL.
